From the EternaBench riboswitch data

Test system: MS2 coat protein
Assay: apparent Kd, MS2 coat protein; higher = weaker binding; RNA-MaP array; FMN 200 µM where present
Method in brief: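 Each design was made on Illumina sequencing-chip clusters by stalled E. coli RNA polymerase and titrated with SNAP-549-labelled MS2 coat protein from 0.7 or 1.5 nM, doubling to 3 µM, in the absence and then the presence of constant ligand. The buffer was 100 mM Tris-HCl pH 7.5, 80 mM KCl, 4 mM MgCl2, BSA, DTT, yeast tRNA and Tween-20. The apparent Kd is the median of filtered per-cluster fits of binding curves, with green signal normalised to red-channel RNA signal and control-cluster median Fmax.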

[1] = designed as: OFF switch for flavin mononucleotide, no ligand
[2] = ligand present: flavin mononucleotide, designed as: OFF switch for flavin mononucleotide
[3] = designed as: ON switch for flavin mononucleotide, no ligand
[4] = ligand present: flavin mononucleotide, designed as: ON switch for flavin mononucleotide

Sequence: CCGGAUAUGCAGGAUAUCGAAUCGGAAACGAUUCGAGAAGGGUAUACAUGAGGAUCACCCAUGUGUCCUACCGG
- apparent Kd [1]: 24.9 nM
- apparent Kd [2]: 31.6 nM

Sequence: CCGGCCGCCGUGAGGAUAUGCCCGCGCGCCCGCGGGCAGAAGGCACAUGAGGAUCACCCAUGUCCUGCGGUCCC
- apparent Kd [1]: 20.1 nM
- apparent Kd [2]: 119 nM

Sequence: CCGGCUUAGGAGGAUAUAGGAGUCGAUAGACACCUAGAAGGCCUAACAUGAGGAUCACCCAUGUGUCCUACCGG
- apparent Kd [1]: 17.8 nM
- apparent Kd [2]: 61.5 nM

Sequence: CCGGGCGGUUUGCCCACACUGUCACAGGAUAUGCCCAAAACAUGAGGAUCACCCAUGUCAAAUACGCAGAAGGGUGAUCGGAAA
- apparent Kd [3]: 55.8 nM
- apparent Kd [4]: 37 nM

Sequence: CCGUAGAGAGGAUAUACAUGAGGAUCACCCAUGUGACAUCGAACGAUGUCGCCUAGUCGUAGAAGGUUCAAACG
- apparent Kd [1]: 25.4 nM
- apparent Kd [2]: 24.8 nM

Sequence: CCGUCAAUCGAGAAGGGCCUAUGUGCUACAUCGGCAGGAUAUCGACAUGAGGAUCACCCAUGUUGGCGAUCCUUUUUGGCGGAC
- apparent Kd [1]: 156 nM
- apparent Kd [2]: 24.1 nM

Sequence: CCUAAGGACACAGGAUAUAGCGUGGUGGCUGGGCUCCCACGGCGAGCGGCGCUAGAAGGGUGACCACAUGAGGAUCACCCAUGU
- apparent Kd [3]: 538 nM
- apparent Kd [4]: 148 nM

Sequence: CCUAAGGACACAGGAUAUAGCGUGGUGGCUGUGCUCCAACGGCGAGCGGCGCUAGAAGGGUGACCACAUGAGGAUCACCCAUGU
- apparent Kd [3]: 665 nM
- apparent Kd [4]: 177 nM

Sequence: CCUAUACAUGAGGAUCACCCAUGUCAGGAUAUAGAAAGCCGCGGAAUAGGACACGGCACUAGAAGGGACUGGCU
- apparent Kd [1]: 29.7 nM
- apparent Kd [2]: 36.1 nM

Sequence: CCUAUGUGAGGAUAUCACUGGUCUGCUCACUAGAUGAUCAGUGAGAAGGCACAUGAGGAUCACCCAUGUCAGUG
- apparent Kd [1]: 183 nM
- apparent Kd [2]: 41.7 nM

Sequence: CCUAUGUGAGGAUAUCACUGGUCUUUUCAUUAGAUGAUCAGUGAGAAGGCACAUGAGGAUCACCCAUGUCAGUG
- apparent Kd [1]: 90.7 nM
- apparent Kd [2]: 26.7 nM

Sequence: CCUCCACAUGAGGAUCACCCAUGUCAGGAUAUCGUGUGCGCGUUUUCGGUCUUUCGCGCGAGAAGGGACGUCUG
- apparent Kd [1]: 26.9 nM
- apparent Kd [2]: 30.1 nM

Sequence: CCUCCACAUGAGGAUCACCCAUGUCAGGAUAUCGUGUGUUUUUUUUCGGUCGUGCGUGCGAGAAGGGACGUCUU
- apparent Kd [1]: 25.9 nM
- apparent Kd [2]: 29.7 nM

Sequence: CCUCUACAUGAGGAUCACCCAUGUGAGGAUAUCUCGGAGCAGCCUAUUAAGGCGCUCCAGAGAAGGCACGUGUA
- apparent Kd [1]: 19.3 nM
- apparent Kd [2]: 28.3 nM

Sequence: CCUGACGCAUCAGGAUAUGCUUACAUCCAUGUUGCAGAAGGGAUGCGUUCUGAAAACAUGAGGAUCACCCAUGUAAGCGGCCAA
- apparent Kd [3]: 82 nM
- apparent Kd [4]: 52.2 nM

Sequence: CCUGAGUGUCUAGGAUAUGCAUACCCGAGCUUUGCAGAAGGAGACAUGAGGAUCACCCAUGUGGACUUGGCAGGUCUCGCACCA
- apparent Kd [1]: 5.91 nM
- apparent Kd [2]: 7.59 nM

Sequence: CCUGUGUGAGGAUAUGUACUGCUCCUGUCCAACAGUGUAGAGCAGAAGGCACAUGAGGAUCACCCAUGUGAAAA
- apparent Kd [1]: 26.2 nM
- apparent Kd [2]: 23.1 nM

Sequence: CCUUAACAUGAGGAUCACCCAUGUGAGGAUAUGAUGCAGCAGUGGUCUACGCUGUGCAUCAGAAGGUACAUGGU
- apparent Kd [1]: 35.9 nM
- apparent Kd [2]: 145 nM

Sequence: CCUUCAGCGAACGAUACGAAUGGACAUGAGGAUCACCCAUGUAGAAGGACAGGAGAAUAACGACUGUAGGAUAUACAUUUAGUG
- apparent Kd [1]: 22.3 nM
- apparent Kd [2]: 28.6 nM

Sequence: CCUUGACAUGAGGAUCACCCAUGUGAGGAUAUAGAAUACUUCAUACACUGACCUCCUUCUAGAAGGCACAUCUC
- apparent Kd [1]: 15.3 nM
- apparent Kd [2]: 15.1 nM

Sequence: CCUUUGAAGAUCCUAGAUUUCGACAUGAGGAUCACCCAUGUGCAGGAUAUCGUGCCAGUGAUGUGCGAGAAGGGCAGUCUCUGC
- apparent Kd [1]: 50.8 nM
- apparent Kd [2]: 55 nM

Sequence: CGAAAAUUUCAGAAGGACCAAUUCCACAUGAGGAUCACCCAUGUCGAUGGUAGGAUAUGGAGUUGUGGACAGGGUGGAUGUUCC
- apparent Kd [3]: 122 nM
- apparent Kd [4]: 12.6 nM

Sequence: CGAAACAACACAACGAAGCAGGUACCAGAAGGGACGGCGUCACAUGAGGAUCACCCAUGUUGCAGUCAGGAUAUGGGCCAUCCU
- apparent Kd [3]: 33.1 nM
- apparent Kd [4]: 6.95 nM

Sequence: CGAAAUGAUAGAGGAUAUGUUUAACAUGAGGAUCACCCAUGUGACAUGGGAUUAAUAUAUAACUUACAGAAGGCUAUUCAAUCG
- apparent Kd [1]: 38.7 nM
- apparent Kd [2]: 52.1 nM

Sequence: CGAACUAAGUAGAAGGCUGUCUUAAAAUAGGACAGAGGAUAUACAUGAGGAUCACCCAUGUACUCCUUUAAUAAGUUCGAAAUA
- apparent Kd [1]: 5.22 nM
- apparent Kd [2]: 6.13 nM

Sequence: CGAAGUCCGUAGAAGGGUGACAUGAGGAUCACCCAUGUGCGAGCGGAGGGAGUCAUCGGCUCGCCACAGGAUAUACGGAGCACG
- apparent Kd [3]: 58.1 nM
- apparent Kd [4]: 49.2 nM

Sequence: CGACAGUCAGGAUAUGCAAAAAAAAAAAAAAAAAAAAAAAAGCAGAAGGGACAUGAGGAUCACCCAUGUCGUCG
- apparent Kd [1]: 59.5 nM
- apparent Kd [2]: 45.2 nM

Sequence: CGAGUUUUUGAGAAGGCAUAUUAUAUUAUACCACAUGUUUACAUGAGGAUCACCCAUGUUUCCUAUGAGGAUAUCAGAAUGUCG
- apparent Kd [1]: 9.34 nM
- apparent Kd [2]: 7.33 nM

Sequence: CGAUAACAUAGUUAUCCGUAGCGAACAUGAGGAUCACCCAUGUAGGAUAUGUUACUAAACUAGUAACAGAAGGACAUGAGUCUU
- apparent Kd [1]: 34.9 nM
- apparent Kd [2]: 263 nM

Sequence: CGAUAGGACAGAGGAUAUACACAUGAGGAUCACCCAUGUGAUUACAACGCGUAAGCUCCAAACAUGUAGAAGGCUGUCCUAUCG
- apparent Kd [1]: 17.6 nM
- apparent Kd [2]: 20.6 nM

Sequence: CGAUAUUAUGUCAGGAUAUACAUUGCGAAAGCAAUGUAGAAGGGACAUGAGGAUCACCCAUGUUCCUACUAUCG
- apparent Kd [1]: 12.3 nM
- apparent Kd [2]: 15.7 nM

Sequence: CGAUGACAUAGUCAUCCGUAACGGACAUGAGGAUCACCCAUGUAGGAUAUGCUACUCAACGAGUAGCAGAAGGACAUGAGUCUU
- apparent Kd [1]: 38.3 nM
- apparent Kd [2]: 347 nM

Sequence: CGAUGUUAUGUCAGGAUAUGCAUUGCGAAAGCGAUGCAGAAGGGACAUGAGGAUCACCCAUGUCCUAACCAUCG
- apparent Kd [1]: 12.3 nM
- apparent Kd [2]: 18.8 nM

Sequence: CGCAAACAUGAGGAUCACCCAUGUGAGGAUAUGUGAGCACGAGAAAGAUAAAGUGAGCACAGAAGGCACAAGCG
- apparent Kd [1]: 60.4 nM
- apparent Kd [2]: 62.9 nM

Sequence: CGCAACUUUUCUCAUGUAAACAUGAGGAUCACCCAUGUAAUGAGAAGGAGGAGAAAGAGAGAAUCCUAGGAUAUCAGAGUUGCG
- apparent Kd [1]: 6.29 nM
- apparent Kd [2]: 6.53 nM

Sequence: CGCAAUAUACAGAAGGAGUUAUUGAGAGGUUUACUAGGAUAUGUUCACAUGAGGAUCACCCAUGUCAUAUGGUUUUUUAUUGCG
- apparent Kd [1]: 13.6 nM
- apparent Kd [2]: 11.4 nM

Sequence: CGCACUGAUAGAGGAUAUGUUGUACAUGAGGAUCACCCAUGUGUUUUUGUAUCAAUAUUAGUGAAACAGAAGGCUAUUAGUGCG
- apparent Kd [1]: 5.65 nM
- apparent Kd [2]: 4.65 nM

Sequence: CGCACUGAUAGAGGAUAUGUUUUACAUGAGGAUCACCCAUGUGUACAAGGAUCAAUAUAUUAGUAACAGAAGGCUAUUUGUGCG
- apparent Kd [1]: 21.7 nM
- apparent Kd [2]: 19.1 nM

Sequence: CGCAUAUAUGUAAGGAUAUCUGCUUCGCAGAGGCAAGAGAAGGUACAUGAGGAUCACCCAUGUAUUUAAGGCGG
- apparent Kd [1]: 22.6 nM
- apparent Kd [2]: 25.6 nM

Sequence: CGCAUCUCUUCAAUUCCUUCACAUGAGGAUCACCCAUGUAGGGAGGAUAUGCAAGCCUAUUGGCGGCAGAAGGCCCUGCAAUGG
- apparent Kd [1]: 177 nM
- apparent Kd [2]: 86.9 nM

Sequence: CGCAUUCCGUAGAAGGGUGACAUGAGGAUCACCCAUGUGCGAGCCGAGGGAGUCAGCGGCUCGCCACAGGAUAUACGGAGCACG
- apparent Kd [3]: 87.3 nM
- apparent Kd [4]: 84.8 nM

Sequence: CGCCACUUAACAGCGGCGCGGUCGAGAAGGGUACAUGAGGAUCACCCAUGUCACGUUCCUCCUGUACAGGAUAUCGUACGGGUA
- apparent Kd [1]: 65.6 nM
- apparent Kd [2]: 117 nM

Sequence: CGCCGACAUGAGGAUCACCCAUGUCACAACUGGUCAGGAUAUGGUAUGAUUUGGCUAUUGCCAGAAGGGACCUCAG
- apparent Kd [3]: 50.5 nM
- apparent Kd [4]: 21 nM

Sequence: CGCUACGUUUCGUAGCAGUGUCAUCGAGAAGGCCCUGACAUGAGGAUCACCCAUGUUGUUACAUGGGAGGAUAUCGAUGAUACA
- apparent Kd [3]: 12.8 nM
- apparent Kd [4]: 4.99 nM

Sequence: CGCUACGUUUCGUAGCAGUGUCAUCGAGAAGGCCCUGACAUGAGGAUCACCCAUGUUGUUACAUGGGAGGAUAUCGAUGAUACC
- apparent Kd [3]: 12.2 nM
- apparent Kd [4]: 5.25 nM

Sequence: CGCUACGUUUCGUAGCAGUGUCAUCGAGAAGGCCCUGACAUGAGGAUCACCCAUGUUGUUACAUGGGAGGAUAUCGAUGAUACU
- apparent Kd [3]: 13.4 nM
- apparent Kd [4]: 5.25 nM

Sequence: CGCUACUACCAGAAGGACAUGAGGAUCACCCAUGUAGGAUAUGGGUUACACGUUCCUGUGAAUUGUUACUACGCUACGUAUGCG
- apparent Kd [3]: 401 nM
- apparent Kd [4]: 21.5 nM

Sequence: CGCUAGGAUGGGUCUAAUGGACCUCAGGAUAUGCUUGUACAUGAGGAUCACCCAUGUAACAUUGUGCAGAAGGGAGGAUCCACG
- apparent Kd [3]: 8.82 nM
- apparent Kd [4]: 4.57 nM

Sequence: CGCUAGUCAGGAUAUACGAACAUGUCAAAAGACGUGAAGGGACAUGAGGAUCACCCAUGUAGAAGGGACUAGCU
- apparent Kd [1]: 27 nM
- apparent Kd [2]: 182 nM

Sequence: CGCUAUGACAUAGGAUAUUGGUACAUGAGGAUCACCCAUGUCAACCUUUAAGCAAAAUUUGUUGACAAGAAGGAUGUGGUAGCG
- apparent Kd [3]: 11 nM
- apparent Kd [4]: 7.71 nM

Sequence: CGCUCAAGAGAGAAGGAUAGAAUCAGAAGGCGUAACAUGAGGAUCACCCAUGUUUAGUAGUGUAACGAGGAUAUGAAAUGAGCG
- apparent Kd [1]: 9.61 nM
- apparent Kd [2]: 10.8 nM

Sequence: CGCUCACAUGAGGAUCACCCAUGUCCUAGGAGGUCAGGAUAUAGCCCGCAUCCGCUGCGGCUAGAAGGGACAGCUG
- apparent Kd [3]: 203 nM
- apparent Kd [4]: 68.6 nM

Sequence: CGCUCUAUAUAUUUGGCAAGAAUCAGAAGGCGUUACAUGAGGAUCACCCAUGUUUUGUAUAGUAACGAGGAUAUGAUAUGAGCG
- apparent Kd [1]: 13.3 nM
- apparent Kd [2]: 13.3 nM

Sequence: CGCUGCCACGCAGGAUAUGCAUUGGAUUACAAUGCAGAAGGGCGAUUACAUGAGGAUCACCCAUGUGUUGGCAGUGAAGAAGAG
- apparent Kd [3]: 1490 nM
- apparent Kd [4]: 83.4 nM

Sequence: CGCUGGUGACAGCAUCCAUCAAAACAUGAGGAUCACCCAUGUAGAAGGCUGUACGGUUACCGUACAGAGGAUAUACAAUGAUGU
- apparent Kd [1]: 16 nM
- apparent Kd [2]: 27.2 nM
